The text below walks through data of ChEMBL document CHEMBL1142952, “Design, synthesis, and activity of 2-imidazol-1-ylpyrimidine derived inducible nitric oxide synthase dimerization inhibitors” (J Med Chem, 2007).

Calls of active or inactive are those of the source.

What is called IC50 is the concentration that inhibits the measured activity by half. The term clearance denotes a measure of how efficiently the substance is removed, as volume per time. The low end stands for a low capacity for elimination, the high end for a high capacity for elimination. Broadly, the half-life is the time in which the quantity being followed falls by half. For orientation: bioavailability means the share of a dose that reaches the circulation, judged against a reference dose that is usually intravenous. Higher therefore signals much systemic uptake.

Data set [1] is described as follows: Inhibition of tetracycline system-induced human NOS expressed in SF9 cells. A digest of the protocol:
(§1)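 SF9 cells carrying a tetracycline-induced system expressing one NOS isoform (iNOS, ecNOS or bcNOS); cellular NO formation inhibition measured, compounds up to 10 µM.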

For data set [2], the system named is BSC-1. The data set can be described thus: Selectivity ratio, IC50 for bcNOS/IC50 for iNOS using vaccinia virus-induced system in BSC1 cells. Type of data set: cell-based. The following applies: Homo sapiens. A digest of the protocol: (§2)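 For each compound, the IC50 against bcNOS (b/i) or ecNOS (e/i) is divided by the iNOS IC50 from the same BSC-1 vaccinia system.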

For data set [3], the system named is BSC-1. The data set can be described thus: Selectivity ratio, IC50 for ecNOS/IC50 for iNOS using vaccinia virus-induced system in BSC1 cells. Type of data set: cell-based. The conditions noted are these: Homo sapiens. The procedure, abridged:
as §2

For data set [4], the target named is Nitric oxide synthase, inducible (Rattus norvegicus) (UniProt Q06518). The data set can be described thus: Activity against rat cerebellum iNOS upto 1 uM.
In data set [5] the test system is Sf9. The data set can be described thus: Selectivity ratio, IC50 for ecNOS/IC50 for iNOS using tetracycline-induced system in SF9 cells. Type of data set: cell-based. The following applies: Homo sapiens. The procedure, abridged:
as §1

The test system of data set [6] is Sf9. Put plainly: Selectivity ratio, IC50 for bcNOS/IC50 for iNOS using tetracycline-induced system in SF9 cells. Type of data set: cell-based. The conditions noted are these: Homo sapiens. A digest of the protocol: as §1
The nature of data set [7]: Inhibition of vaccinia virus system-induced human NOS expressed in BSC1 cells. The following applies: bsc-1. Type of data set: cell-based.
The target of data set [8] is Nitric oxide synthase, inducible (Homo sapiens, UniProt P35228). The data set can be described thus: Inhibition of cytokine-induced iNOS expressed in human A172 cells assessed as inhibition of NO formation. Type of data set: cell-based, A 172.
Data set [9] can be described thus: Clearance in dog at 3 mg/kg. Type of data set: ADME, organism-based, Canis lupus familiaris. Details: dose 3 mg/kg. The following applies: in vivo.
The nature of data set [10]: Half life in rat at 10 mg/kg, iv. Type of data set: ADME, organism-based. Details: dose 10 mg/kg, route intravenous. The conditions noted are these: in vivo.
Data set [11] can be described thus: Half life in dog at 3 mg/kg, iv. The following applies: in vivo. Details: dose 3 mg/kg, route intravenous. Type of data set: ADME, organism-based, Canis lupus familiaris.
Data set [12] is described as follows: Bioavailability in po and iv dosed rat 10 mg/kg, po. Type of data set: ADME, organism-based. The conditions noted are these: in vivo.
A further data set concerns Rattus norvegicus. The data set can be described thus: Amelioration of adjuvant-induced arthritis in sc dosed Lewis rat. Type of data set: functional, organism-based. The procedure, abridged:
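Adult male Lewis rats immunized intradermally at the proximal tail with Mycobacterium butyricum in incomplete Freund's adjuvant (10 mg/mL, 0.1 mL). Starting the next day, dosed subcutaneously at 3, 10 or 30 mg/kg or vehicle twice daily (12 h apart); naive group untreated; 10 rats per group. Weighed and clinically scored (0-4 per limb) 3 times weekly; radiological scoring; sacrifice at day 34-35.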

Data set [13] is described as follows: Bioavailability in dog at 3 mg/kg, po. Type of data set: ADME, organism-based, Canis lupus familiaris. The conditions noted are these: in vivo.

Sequence of Nitric oxide synthase, inducible (P35228 whole entry): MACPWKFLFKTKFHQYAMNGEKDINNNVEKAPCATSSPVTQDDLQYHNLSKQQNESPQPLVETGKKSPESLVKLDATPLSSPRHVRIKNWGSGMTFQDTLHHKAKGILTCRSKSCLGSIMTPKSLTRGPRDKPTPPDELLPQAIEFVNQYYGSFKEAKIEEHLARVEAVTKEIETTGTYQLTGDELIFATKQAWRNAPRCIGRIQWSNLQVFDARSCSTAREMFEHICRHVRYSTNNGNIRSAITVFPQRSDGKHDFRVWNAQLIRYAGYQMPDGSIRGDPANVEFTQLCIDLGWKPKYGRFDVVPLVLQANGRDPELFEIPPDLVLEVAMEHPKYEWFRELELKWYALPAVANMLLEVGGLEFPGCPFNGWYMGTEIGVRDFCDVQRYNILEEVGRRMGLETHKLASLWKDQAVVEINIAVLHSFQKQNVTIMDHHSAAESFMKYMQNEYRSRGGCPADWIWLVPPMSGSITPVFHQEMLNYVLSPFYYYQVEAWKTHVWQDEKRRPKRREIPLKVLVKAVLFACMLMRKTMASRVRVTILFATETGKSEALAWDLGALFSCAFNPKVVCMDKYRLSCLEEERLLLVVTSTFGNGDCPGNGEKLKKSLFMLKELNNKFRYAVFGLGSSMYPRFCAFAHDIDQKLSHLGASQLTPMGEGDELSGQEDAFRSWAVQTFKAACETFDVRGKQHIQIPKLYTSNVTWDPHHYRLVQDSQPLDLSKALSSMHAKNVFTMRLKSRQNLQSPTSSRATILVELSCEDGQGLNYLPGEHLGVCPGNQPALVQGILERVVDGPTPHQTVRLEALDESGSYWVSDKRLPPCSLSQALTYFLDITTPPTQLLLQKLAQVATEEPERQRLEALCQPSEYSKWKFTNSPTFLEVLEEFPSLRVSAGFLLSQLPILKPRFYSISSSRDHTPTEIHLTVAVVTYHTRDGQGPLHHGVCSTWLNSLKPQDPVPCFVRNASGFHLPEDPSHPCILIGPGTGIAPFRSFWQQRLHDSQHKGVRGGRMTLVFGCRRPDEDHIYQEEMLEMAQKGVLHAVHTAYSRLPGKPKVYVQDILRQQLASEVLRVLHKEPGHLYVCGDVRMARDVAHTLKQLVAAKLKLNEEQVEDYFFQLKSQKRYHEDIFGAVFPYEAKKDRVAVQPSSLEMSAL
Sequence of Nitric oxide synthase, inducible (Rattus norvegicus) (Q06518 whole entry): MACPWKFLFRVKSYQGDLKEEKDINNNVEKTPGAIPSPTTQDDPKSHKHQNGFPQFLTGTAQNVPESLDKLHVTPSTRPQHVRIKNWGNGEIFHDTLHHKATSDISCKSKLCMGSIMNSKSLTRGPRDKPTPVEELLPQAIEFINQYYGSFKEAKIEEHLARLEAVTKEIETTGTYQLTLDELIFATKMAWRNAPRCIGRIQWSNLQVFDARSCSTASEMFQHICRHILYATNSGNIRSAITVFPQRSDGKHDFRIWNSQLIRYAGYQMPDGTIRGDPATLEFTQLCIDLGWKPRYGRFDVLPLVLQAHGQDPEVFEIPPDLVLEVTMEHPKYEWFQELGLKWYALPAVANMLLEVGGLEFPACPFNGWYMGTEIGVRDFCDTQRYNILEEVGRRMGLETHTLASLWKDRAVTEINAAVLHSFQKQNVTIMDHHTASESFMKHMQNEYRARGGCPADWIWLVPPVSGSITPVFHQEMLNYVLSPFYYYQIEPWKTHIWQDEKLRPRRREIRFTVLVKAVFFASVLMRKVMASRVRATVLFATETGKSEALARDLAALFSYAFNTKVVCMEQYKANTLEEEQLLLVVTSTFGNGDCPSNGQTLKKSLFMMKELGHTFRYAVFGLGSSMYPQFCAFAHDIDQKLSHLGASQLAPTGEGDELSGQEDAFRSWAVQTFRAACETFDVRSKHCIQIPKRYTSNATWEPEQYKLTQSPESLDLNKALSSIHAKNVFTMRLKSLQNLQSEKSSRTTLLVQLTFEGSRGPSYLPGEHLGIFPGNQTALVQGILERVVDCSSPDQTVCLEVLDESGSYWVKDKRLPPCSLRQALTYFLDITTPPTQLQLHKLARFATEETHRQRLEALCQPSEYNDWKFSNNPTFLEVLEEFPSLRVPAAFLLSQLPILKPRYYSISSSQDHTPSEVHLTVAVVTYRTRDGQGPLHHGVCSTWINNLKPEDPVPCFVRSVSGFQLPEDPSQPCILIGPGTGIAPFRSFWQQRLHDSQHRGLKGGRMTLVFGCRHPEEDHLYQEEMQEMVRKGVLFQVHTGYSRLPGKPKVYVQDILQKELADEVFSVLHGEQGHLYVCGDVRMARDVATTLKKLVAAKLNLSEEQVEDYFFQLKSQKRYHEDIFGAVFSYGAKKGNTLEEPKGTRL

For the compound `Cc1cc(N2CCN(C(=O)C(C)C)[C@H](CC(=O)NCc3ccc4c(c3)OCO4)C2)nc(-n2ccnc2)n1`, the values for the IC50 in data set [1], in data set [7] and in data set [8] were 130 nM, 350 nM and 0.75 nM, respectively. The Ratio IC50 is 29 with BSC-1 [2], above 400 in the data set on BSC-1 [3], 74 with Sf9 [5] and 80 with Sf9 [6]. Moreover, the outcome in data set [4] was inactive.

`Cc1cc(N2CCC[C@@H]2CC(=O)NCc2ccc3c(c2)OCO3)nc(-n2ccnc2)n1`: the IC50 in data set [1] amounted to 4.5 nM; in data set [7], 5.9 nM; in [8], 0.12 nM. Moreover, the Ratio IC50 was 8 with BSC-1 [2], 1000 in the data set on BSC-1 [3], 91 in the data set with Sf9 [5] and 27 with Sf9 [6]. Moreover, the outcome in data set [4] was inactive.

For `O=C(C[C@H]1CCCN1c1ccnc(-n2ccnc2)n1)NCc1ccc2c(c1)OCO2`, the IC50 in data set [1] is 5.5 nM; in data set [7], 5.6 nM; in data set [8] it was 0.28 nM. In addition, the Ratio IC50 was determined as 5 in the data set on BSC-1 [2], 2900 with BSC-1 [3], 47 in the data set on Sf9 [5] and 6 in the data set on Sf9 [6]. In addition, in data set [4], the result was inactive.

As for `CCc1cc(N2CCC[C@@H]2CC(=O)NCc2ccc3c(c2)OCO3)nc(-n2ccnc2)n1`, the IC50 in data set [1] was found to be 7.1 nM; in data set [7], 7.5 nM; in data set [8], 0.13 nM. For the same compound, the Ratio IC50 is 15 with BSC-1 [2], 7800 with BSC-1 [3], 65 in the data set on Sf9 [5] and 18 in the data set on Sf9 [6]. Moreover, the result in data set [4] was inactive.

In the case of `COC(=O)N1CCN(c2ccnc(-n3ccnc3)n2)[C@@H](CC(=O)NCc2ccc3c(c2)OCO3)C1`, the IC50 in [1] is 10 nM; in data set [7] it was 18 nM; in data set [8], 0.24 nM. For the same compound, the Ratio IC50 in the data set with BSC-1 [2] is 6; with BSC-1 [3], 1100; with Sf9 [5] it was 32; in the data set on Sf9 [6], 16. For the same compound, the outcome in data set [4] was inactive.

Regarding `O=C(NCCc1ccc2c(c1)OCO2)[C@H]1CCCN1c1ccnc(-n2ccnc2)n1`, the IC50 in data set [1] worked out at 11 nM; in data set [7] it was 25 nM; in data set [8], 0.48 nM. Also, the Ratio IC50 is 19 in the data set with BSC-1 [2], above 2000 in the data set with BSC-1 [3], 181 with Sf9 [5] and 74 in the data set on Sf9 [6]. Besides, the outcome in data set [4] was inactive.

Regarding `COC(=O)N1CCN(c2ccnc(-n3ccnc3)n2)C(CC(=O)NCc2ccc3c(c2)OCO3)C1` (stereo unspecified), the IC50 in [1] came out at 12 nM; in data set [7], 24 nM; in [8] it was 0.38 nM. Further, the Ratio IC50 came to 5 in the data set on BSC-1 [2], 1700 with BSC-1 [3], 82 in the data set with Sf9 [5] and 25 in the data set on Sf9 [6]. For the same compound, the outcome in data set [4] was inactive.

With `CCc1cc(N2CCC[C@@H]2C(=O)NCCc2ccc3c(c2)OCO3)nc(-n2ccnc2)n1`, the IC50 in [1] was found to be 16 nM; in [7] it was 25 nM; in data set [8] it was 0.52 nM. Besides, the Ratio IC50 is 67 in the data set on BSC-1 [2], above 3800 with BSC-1 [3], 170 in the data set on Sf9 [5] and 280 with Sf9 [6]. Moreover, the outcome in [4] was inactive.

Consider `Cc1cc(N2CCN(C(=O)C(C)C)C(CC(=O)NCc3ccc4c(c3)OCO4)C2)nc(-n2ccnc2)n1` (stereo unspecified), for which the IC50 in [1] came out at 46 nM; in [7], 80 nM; in [8] it was 1.9 nM. The Ratio IC50 with BSC-1 [2] is 80; in the data set with BSC-1 [3] it was above 300; with Sf9 [5] it was 240; in the data set on Sf9 [6], 120. In addition, the outcome in [4] was inactive.

Consider `O=C(CC1CCCCN1c1cc(-c2ccccc2)nc(-n2ccnc2)n1)NCc1ccc2c(c1)OCO2` (stereo unspecified), for which the Ratio IC50 with BSC-1 [2] stood at 4; with BSC-1 [3], 36. Moreover, the result in [4] was inactive. Also, the values for the IC50 in data set [7] and in data set [8] were 450 nM and 67 nM, respectively.

With `O=C(CC1CCCCN1c1cc(-n2ccnc2)nc(-n2ccnc2)n1)NCc1ccc2c(c1)OCO2` (stereo unspecified), the Ratio IC50 stood at 13 in the data set on BSC-1 [2] and 130 in the data set on BSC-1 [3]. Moreover, in data set [4], the result was inactive. Further, the half-inhibitory concentration (IC50) in data set [7] is 515 nM; in data set [8], 35 nM.

`Cc1cc(N2CCC[C@@H]2C(=O)NCCc2ccc3c(c2)OCO3)nc(-n2ccnc2)n1`: the values for the IC50 in data set [1], in data set [7] and in data set [8] were 14 nM, 20 nM and 0.29 nM, respectively. In data set [9], the clearance was 4.5 mL/min/kg. Also, the Ratio IC50 in the data set on BSC-1 [2] was 62; in the data set with BSC-1 [3], above 5000; in the data set on Sf9 [5] it was 540; in the data set on Sf9 [6], 327. The half-life in data set [10] is 0.7 h; in data set [11], 2.5 h. For the same compound, the result (in data set [4]; in the data set with Rattus norvegicus) was inactive. Besides, the bioavailability in [12] turned out to be 21%; in [13], 71%.

Consider `O=C(CC1CN(C(=O)Nc2ccccc2)CCN1c1ccnc(-n2ccnc2)n1)NCc1ccc2c(c1)OCO2` (stereo unspecified), for which the Ratio IC50 with BSC-1 [2] came out at 3; with BSC-1 [3] it was 350. Besides, in data set [4], the outcome was inactive. Further, the IC50 in data set [7] is 25 nM; in [8] it was 0.87 nM.
